Calls of active or inactive are those of the source. The rule behind the calls is not given here.
Legend:
hERG (KCNH2) = hERG (KCNH2) (Homo sapiens, UniProt Q12809); assay: Inhibition of human ERG stably overexpressed in HEK293 cells assessed as remaining activity at 6 uM incubated for 30 mins by FLIPR assay; assay type: toxicity, cell-based; conditions: HEK293 cells stably overexpressing hERG, read-out: Activity
In short: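 HEK-293 cells stably expressing hERG, seeded at 60 000/well and grown 24 h. Compounds were added in DMSO (final 0.5%) and incubated 30 min in the dark. After 20 s baseline, Tl+ stimulus (3 mM) was added and fluorescence (ex 485/em 535 nm) recorded for 2.5 min.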

[1] = Metabolic stability in rat liver microsome assessed as compound remaining at 20 uM measured after 32 mins in presence of NADP and GSH by HPLC analysis; assay type: ADME; conditions: liver microsomes, read-out: Stability
In short: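 Rat liver microsomes (final 2 mg/mL) in 50 mM phosphate pH 7.4 with 0.3 mM NADP+, 5.3 mM glucose-6-phosphate, G6PDH, 10 mM MgCl2 and 5 mM EDTA. 20 μM compound added at 37 °C. Aliquots at 0, 16 and 32 min were quenched in ice-cold acetonitrile and centrifuged. HPLC peak area at 254/280 nm was expressed relative to 0 min.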

Leishmania major = assay: Antileishmanial activity against wild type Leishmania major FV1 promastigotes […] assessed as inhibition of parasite growth incubated for 72 hrs by automatic microtiter plate reader analysis; assay type: functional, organism-based
In short: (§1)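 Promastigotes were grown in Schneider's medium (4 mM glutamine, gentamicin, 10% heat-inactivated FBS, pH 6.9, 27 °C). Cells were seeded at 1.5 × 10^5/well and exposed to a concentration series for 72 h at 27 °C.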

Leishmania donovani [2] = assay: Antileishmanial activity against miltefosine resistant Leishmania donovani HU3MILR40 amastigotes infected in mouse peritoneal macrophage assessed as inhibition of parasite growth incubated for 72 hrs by giemsa staining based analysis; assay type: functional, organism-based
In short: (§2)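 Mouse peritoneal macrophages in DMEM + 10% heat-inactivated FBS, penicillin/streptomycin; 1 × 10^5 cells per well on coverslips, adhered overnight at 37 °C, 5% CO2, non-adherent cells washed off. Infected overnight with late-log promastigotes at parasite:macrophage 40:1. Compound exposure 72 h at 37 °C; Giemsa stain, amastigotes per 100 macrophages counted, IC50 derived; means ± SD of 3–4 independent experiments.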

Leishmania braziliensis [3] = assay: Antileishmanial activity against wild type Leishmania braziliensis UA847 amastigotes infected in mouse peritoneal macrophage assessed as inhibition of parasite growth incubated for 72 hrs by giemsa staining based analysis; assay type: functional, organism-based
In short: (§3)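 Mouse peritoneal macrophages (1 × 10^5/well on coverslips, DMEM + 10% heat-inactivated FBS, penicillin/streptomycin) adhered overnight at 37 °C, 5% CO2. They were infected overnight with late-log promastigotes at a 20:1 parasite:macrophage ratio. Cells were then treated with compound for 72 h at 37 °C and Giemsa-stained. Amastigotes per 100 macrophages were counted to derive IC50; mean ± SD of 3–4 independent experiments.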

Leishmania donovani [4] = assay: Antileishmanial activity against wild type Leishmania donovani HU3 amastigotes infected in mouse peritoneal macrophage assessed as inhibition of parasite growth incubated for 72 hrs by giemsa staining based analysis; assay type: functional, organism-based; in short: as §2
[5] = Cytotoxicity against mouse L929 cells assessed as inhibition of cell growth incubated for 72 hrs by MTS assay; assay type: toxicity, cell-based
In short: (§4)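 Cells in DMEM + 10% heat-inactivated FBS with penicillin/streptomycin at 37 °C, 5% CO2. They were seeded at 1 × 10^4/well and incubated with a concentration series for 72 h at 37 °C. Viability was read by MTS/PMS assay at 490 nm and IC50 derived.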

[6] = Metabolic stability in rat liver S9 fraction assessed as compound remaining at 20 uM measured after 32 mins in presence of NADP and GSH by HPLC analysis; assay type: ADME, subcellular; conditions: read-out: Stability
In short: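 Rat liver S9 (final 4 mg/mL) in 50 mM phosphate pH 7.4 with NADPH-regenerating system (0.3 mM NADP+, 5.3 mM glucose-6-phosphate, G6PDH), 10 mM MgCl2 and 5 mM EDTA. Pre-warmed 10 min at 37 °C, then 20 μM compound and 5.5 μM GSH added. Samples taken at 0, 16 and 32 min were quenched in ice-cold acetonitrile. HPLC (254/280 nm) peak area was expressed relative to 0 min.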

Leishmania braziliensis [7] = assay: Antileishmanial activity against wild type Leishmania braziliensis UA847 promastigotes […] assessed as inhibition of parasite growth incubated for 72 hrs by automatic microtiter plate reader analysis; assay type: functional, organism-based; in short: as §1
Leishmania amazonensis [8] = assay: Antileishmanial activity against wild type Leishmania amazonensis LV78 promastigotes […] assessed as inhibition of parasite growth incubated for 72 hrs by automatic microtiter plate reader analysis; assay type: functional, organism-based; in short: as §1
[9] = Selectivity ratio of IC50 for cytotoxicity against mouse peritoneal macrophage assessed as inhibition of cell growth to IC50 for antileishmanial activity against miltefosine resistant Leishmania donovani HU3MILR40 amastigotes infected in mouse peritoneal macrophage assessed as inhibition of parasite growth; assay type: toxicity, cell-based; conditions: peritoneal macrophages, read-out: Ratio IC50
Leishmania amazonensis [10] = assay: Antileishmanial activity against wild type Leishmania amazonensis LV78 amastigotes infected in mouse peritoneal macrophage assessed as inhibition of parasite growth incubated for 72 hrs by giemsa staining based analysis; assay type: functional, organism-based; in short: as §3
Leishmania donovani [11] = assay: Antileishmanial activity against miltefosine resistant Leishmania donovani HU3MILR40 amastigotes infected in mouse peritoneal macrophage assessed as inhibition of parasite growth at 1.5 uM incubated for 72 hrs by giemsa staining based analysis; assay type: functional, organism-based
In short: (§5)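 Adherent mouse peritoneal macrophages on coverslips infected overnight with late-log HU3MILR40 promastigotes (40 parasites per macrophage), then exposed to compound at a single fixed concentration in DMEM + 10% FBS for 72 h at 37 °C. Giemsa-stained coverslips imaged at 1000×; amastigotes per 100 macrophages counted versus DMSO control; mean ± SD of three independent experiments, Student's t-test.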

[12] = Cytotoxicity against mouse peritoneal macrophage assessed as inhibition of cell growth incubated for 72 hrs by giemsa staining based analysis; assay type: toxicity; conditions: peritoneal macrophages
RAW264.7 = assay: Cytotoxicity against mouse RAW264.7 cells assessed as inhibition of cell growth incubated for 72 hrs by MTS assay; assay type: functional, cell-based; conditions: RAW264.7, 72 h; in short: as §4
Leishmania donovani [13] = assay: Antileishmanial activity against miltefosine resistant Leishmania donovani HU3MILR40 promastigotes […] assessed as inhibition of parasite growth incubated for 72 hrs by automatic microtiter plate reader analysis; assay type: functional, organism-based
In short: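 Promastigote (free parasite) assay: Schneider's Drosophila medium with 4 mM glutamine, 25 μg mL−1 gentamicin, 10% heat-inactivated FBS, pH 6.9, 27 °C. 1.5 × 10^5 promastigotes per well exposed to a concentration series for 72 h at 27 °C.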

[14] = target: Voltage-gated inwardly rectifying potassium channel KCNH2 (Homo sapiens, UniProt Q12809); assay: Inhibition of human ERG stably overexpressed in HEK293 cells incubated for 30 mins by FLIPR assay; assay type: toxicity, cell-based; conditions: human, hek293, 0.5 h; time 30 min
Leishmania donovani [15] = assay: Antileishmanial activity against wild type Leishmania donovani HU3 promastigotes […] assessed as inhibition of parasite growth incubated for 72 hrs by automatic microtiter plate reader analysis; assay type: functional, organism-based
[16] = Hepatotoxicity against mouse TAMH cells assessed as cell viability at 7.8 to 125 uM incubated for 24 to 48 hrs by MTT assay; assay type: toxicity, cell-based; conditions: dose lower 7.8 µM, time lower 24 hrs, dose upper 125 µM, time upper 48 hrs, read-out: Activity
In short: (§6)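 TAMH mouse liver cells in FCS-free DMEM/F12 with 5% PANEXIN NTA, 10 mM nicotinamide and gentamicin. Seeded at 20 000/well and attached 24 h at 37 °C, 5% CO2. DMSO-diluted compounds were applied for 24 or 48 h. MTT was added for 4 h, formazan dissolved in DMSO and A570 read. Viability was background-corrected and expressed relative to DMSO controls; mean ± SD, ≥3 experiments.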

Leishmania donovani [17] = assay: Antileishmanial activity against miltefosine resistant Leishmania donovani HU3MILR40 amastigotes infected in mouse peritoneal macrophage assessed as inhibition of parasite growth at 20 uM incubated for 72 hrs by giemsa staining based analysis; assay type: functional, organism-based; in short: as §5
[18] = Hepatotoxicity against mouse TAMH cells assessed as cell viability at 125 uM incubated for 48 hrs by MTT assay; assay type: toxicity, cell-based; in short: as §6
[19] = Hepatotoxicity against human HepG2 cells assessed as cell viability at 125 uM incubated for 48 hrs by MTT assay; assay type: toxicity, cell-based; conditions: hepg2, 48 h, 125 µM
In short: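 HEP-G2 cells in RPMI 1640 + 10% heat-inactivated FBS, penicillin/streptomycin. Seeded at 15 000/well and attached 24 h at 37 °C, 5% CO2. Compounds were serially diluted in DMSO, with 24 or 48 h exposure. MTT (2.5 mg/mL solution) was added for 4 h, formazan dissolved in DMSO and A570 read. Viability was background-corrected against DMSO-treated cell controls; mean ± SD, ≥3 experiments.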

Chain of Voltage-gated inwardly rectifying potassium channel KCNH2 (Q12809 whole entry): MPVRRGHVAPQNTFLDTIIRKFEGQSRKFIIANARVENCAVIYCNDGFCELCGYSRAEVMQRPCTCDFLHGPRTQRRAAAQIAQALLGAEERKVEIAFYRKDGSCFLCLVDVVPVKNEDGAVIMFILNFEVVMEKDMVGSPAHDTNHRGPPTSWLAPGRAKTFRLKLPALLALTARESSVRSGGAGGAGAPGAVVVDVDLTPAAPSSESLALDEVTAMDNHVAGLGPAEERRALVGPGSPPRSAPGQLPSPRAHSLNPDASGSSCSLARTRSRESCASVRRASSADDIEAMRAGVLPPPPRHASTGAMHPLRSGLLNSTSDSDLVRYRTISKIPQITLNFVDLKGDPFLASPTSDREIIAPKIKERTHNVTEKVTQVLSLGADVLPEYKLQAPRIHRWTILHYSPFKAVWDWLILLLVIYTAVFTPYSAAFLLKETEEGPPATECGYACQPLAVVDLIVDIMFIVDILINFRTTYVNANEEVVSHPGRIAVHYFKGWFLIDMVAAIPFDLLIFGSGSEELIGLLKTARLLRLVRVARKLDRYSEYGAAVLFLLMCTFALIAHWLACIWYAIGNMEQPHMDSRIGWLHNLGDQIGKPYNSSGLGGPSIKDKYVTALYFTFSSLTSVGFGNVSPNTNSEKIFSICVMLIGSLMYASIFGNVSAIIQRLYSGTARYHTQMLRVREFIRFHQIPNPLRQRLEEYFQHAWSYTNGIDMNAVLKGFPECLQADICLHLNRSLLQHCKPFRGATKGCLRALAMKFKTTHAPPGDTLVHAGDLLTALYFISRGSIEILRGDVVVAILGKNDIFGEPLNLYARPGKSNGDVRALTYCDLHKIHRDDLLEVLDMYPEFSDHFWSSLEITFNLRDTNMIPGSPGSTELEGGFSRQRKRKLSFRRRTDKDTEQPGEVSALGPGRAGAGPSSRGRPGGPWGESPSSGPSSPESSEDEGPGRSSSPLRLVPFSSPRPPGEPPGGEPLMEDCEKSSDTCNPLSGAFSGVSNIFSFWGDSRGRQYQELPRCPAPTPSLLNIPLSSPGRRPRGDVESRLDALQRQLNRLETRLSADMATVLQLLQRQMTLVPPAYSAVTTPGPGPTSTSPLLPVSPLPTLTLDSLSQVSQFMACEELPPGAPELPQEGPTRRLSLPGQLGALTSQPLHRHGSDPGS
Chain of hERG (KCNH2) (Q12809 whole entry): as above

SMILES | activity at 0.5 h, 6 µM (hERG (KCNH2)) [%] | remaining at 32 min, 20 µM [1] [%] | IC50 (Leishmania major) [µM] | IC50 (Leishmania donovani [2]) [µM] | IC50 (Leishmania braziliensis [3]) [µM] | IC50 (Leishmania donovani [4]) [µM] | IC50 at 72 h [5] [µM] | remaining at 32 min, 20 µM [6] [%] | IC50 (Leishmania braziliensis [7]) [µM] | IC50 (Leishmania amazonensis [8]) [µM] | selectivity ratio [9] | IC50 (Leishmania amazonensis [10]) [µM] | Activity (Leishmania donovani [11]) | IC50 at 72 h [12] [µM] | IC50 (RAW264.7) [µM] | IC50 (Leishmania donovani [13]) [µM] | IC25 [14] [µM] | IC50 (Leishmania donovani [15]) [µM] | viability at up to 125 µM [16] [%] | also measured
CSc1ccc(OC[C@@H]2Cn3cc([N+](=O)[O-])nc3O2)cc1 | 87 | 67.5 | 3.1 | 0.4 | 0.5 | 0.4 | > 92.2 | 97 | 1.4 | 1.2 | > 220 | 0.6 | Active | > 88 | > 68.5 | 0.5 | > 6.2 | 1.1 | > 50 | –
CCCCCCCCCCCCCCCCOP(=O)([O-])OCC[N+](C)(C)C [MILTEFOSINE] | – | – | 7 | > 20 | 3.2 | 2.7 | 81.5 | – | 17.8 | 22 | – | 9.6 | – | > 40 | 9.9 | > 40 | – | 6.9 | – | Activity (Leishmania donovani [17]): inactive
CSc1ccc(OCC2Cn3cc([N+](=O)[O-])nc3O2)cc1 (racemic) | 81 | 55.8 | 3.4 | 0.4 | 0.7 | 0.3 | > 100 | 90.4 | 1.5 | 1.8 | > 250 | 0.7 | Active | > 100 | > 100 | 0.4 | 2.9 | 1 | > 50 | –
Cn1c([N+](=O)[O-])cnc1COc1ccc(S(C)(=O)=O)cc1 [FEXINIDAZOLE SULFONE] | – | 100 | 1.7 | – | – | – | > 100 | 100 | 5.9 | 9.4 | – | – | – | – | > 100 | 5.6 | 42.2 | 3.8 | > 50 | Activity [18]: Non-toxic; Activity [19]: Non-toxic
